{"source": "PubChem BioAssay AID588419", "about": "(The Scripps Research Institute Molecular Screening Center, 2011)", "target": "Protein-arginine deiminase type-4 (Homo sapiens) (UniProt Q9UM07)", "sequence (Q9UM07 whole entry, looked up)": "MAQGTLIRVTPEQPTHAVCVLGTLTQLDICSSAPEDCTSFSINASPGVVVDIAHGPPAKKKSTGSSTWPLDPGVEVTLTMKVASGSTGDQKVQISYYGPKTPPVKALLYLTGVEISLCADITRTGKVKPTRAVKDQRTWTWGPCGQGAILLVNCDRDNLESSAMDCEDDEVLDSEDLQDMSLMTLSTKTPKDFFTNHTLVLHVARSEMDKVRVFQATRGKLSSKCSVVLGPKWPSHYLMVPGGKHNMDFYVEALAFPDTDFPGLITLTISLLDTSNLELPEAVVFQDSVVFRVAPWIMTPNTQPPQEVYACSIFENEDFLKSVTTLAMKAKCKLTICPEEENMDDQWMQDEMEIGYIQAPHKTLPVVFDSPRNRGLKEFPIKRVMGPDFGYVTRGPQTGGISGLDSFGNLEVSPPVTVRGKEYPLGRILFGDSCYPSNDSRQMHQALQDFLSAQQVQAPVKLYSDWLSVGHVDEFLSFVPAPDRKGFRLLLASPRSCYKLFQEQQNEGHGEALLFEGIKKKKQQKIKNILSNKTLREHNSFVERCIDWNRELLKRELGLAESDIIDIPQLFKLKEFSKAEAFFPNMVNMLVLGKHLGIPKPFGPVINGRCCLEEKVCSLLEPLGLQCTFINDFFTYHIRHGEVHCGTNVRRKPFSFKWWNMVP", "assay": "recombinant human PAD4 inhibitors – biochemical, BAEE substrate, citrulline absorbance, 0-6 µM range, late-stage follow-up (AID 588419)", "conditions": "recombinant PAD4, BAEE citrulline colorimetric absorbance", "procedure,_shortened": "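assay system = recombinant PAD4 | buffer or medium = Tris-HCl pH 7.6, CaCl2, DTT | reagent = 10 mM BAEE | compound dosing = Seven-point compound series spanning 0 to 6 µM | incubation = 15 min preincubation plus 15 min reaction, 37 °C | measured by = absorbance at 540 nm | read-out basis = IC50 from citrulline formation, quantified via citrulline standard curve | replication = duplicate dose-response curves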", "note": "Active and inactive are the calls of the source.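 How the source made its calls: active means IC50 at or below 1000 nM for PAD4 enzyme inhibition; inactive means IC50 above 1000 nM.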"}
{"smiles": "COC1=C(I)C(=O)c2nc(C#N)ccc2C1=O", "values": [{"measurement": "IC50", "value": "inactive"}]}
